The molecules below were run against T1, Exoenzyme S (Pseudomonas aeruginosa, UniProt Q93SQ1) (assay: Inhibition of recombinant Pseudomonas aeruginosa PAK His6-tagged ExoS ADPRT domain expressed in Escherichia coli using human GST-fused vH-Ras as substrate measured over 30 mins in presence of 14.3.3beta and epsilonNAD+ by fluorescence assay). Conditions: read-out: IC50.
T1 sequence (Q93SQ1 whole entry): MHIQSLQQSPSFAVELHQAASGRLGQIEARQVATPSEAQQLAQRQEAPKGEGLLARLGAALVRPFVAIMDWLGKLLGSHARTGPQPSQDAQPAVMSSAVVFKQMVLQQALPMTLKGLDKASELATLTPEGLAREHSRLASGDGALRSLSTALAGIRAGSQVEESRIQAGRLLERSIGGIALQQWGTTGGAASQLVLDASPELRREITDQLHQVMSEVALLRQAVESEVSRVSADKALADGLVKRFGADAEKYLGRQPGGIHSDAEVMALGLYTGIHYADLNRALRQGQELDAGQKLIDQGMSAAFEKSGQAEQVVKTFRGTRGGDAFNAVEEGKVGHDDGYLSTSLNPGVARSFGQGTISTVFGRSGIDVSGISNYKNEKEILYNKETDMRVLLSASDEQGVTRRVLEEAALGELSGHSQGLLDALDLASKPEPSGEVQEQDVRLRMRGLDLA
Procedure, shortened: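 Recombinant ExoS ADPRT domain with 14-3-3 cofactor, Ras substrate and εNAD+. Read transfer of fluorescent εADP-ribose to Ras. Compounds tested at 8–10 concentrations in triplicate in three independent runs. IC50 by dose-response curve fitting.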

Row | Compound | IC50 [µM]
1 | O=C(O)CCCc1nc2cccc(F)c2c(=O)[nH]1 | 25
2 | O=C(O)CCc1nc2sc3c(c2c(=O)[nH]1)CCC3 | 19 to 20
3 | O=C(O)CCC(=O)Nc1sc2c(c1C(=O)O)CCCC2 | > 200
4 | O=C(O)CCc1nc2cc3c(cc2c(=O)[nH]1)CCC3 | 98
5 | O=C(O)C1CC1c1nc2sc3c(c2c(=O)[nH]1)CCC3 (stereo in doubt; form 2) | 39
6 | O=C(O)[C@@H](O)Cc1nc2sc3c(c2c(=O)[nH]1)CCC3 | 55
7 | O=C(O)CCCCc1nc2sc3c(c2c(=O)[nH]1)CCC3 | 53
8 | O=C(O)c1ccc(-c2nc3ccccc3c(=O)[nH]2)cc1 | 30
9 | O=C(O)/C=C/c1nc2sc3c(c2c(=O)[nH]1)CCC3 | 70
10 | O=C(O)c1ccccc1-c1nc2sc3c(c2c(=O)[nH]1)CCC3 | 97
11 | O=C(O)c1ccc(-c2nc3ccccc3c(=O)[nH]2)o1 | 32
12 | Nc1nc(CCC(=O)O)nc2sc3c(c12)CCC3 | > 200
13 | O=C(O)CCc1nc2scc(-c3ccccc3)c2c(=O)[nH]1 | 56
14 | O=C(O)CCc1nc2ccc3c(c2c(=O)[nH]1)CCC3 | 54
15 | O=C(O)C1CC1c1nc2sc3c(c2c(=O)[nH]1)CCC3 (stereo in doubt; form 1) | 6.9
16 | O=C(O)[C@H]1C[C@H]1c1nc2sc3c(c2c(=O)[nH]1)CCC3 (racemic) | 190

Row | Compound | IC50 [µM]
17 | O=C(O)/C=C\c1nc2sc3c(c2c(=O)[nH]1)CCC3 | 15
18 | O=C(O)CCCc1nc2ccccc2c(=O)[nH]1 | 25 to 30
19 | O=C(O)CCc1nc2sc3c(c2c(=O)[nH]1)CCCC3 | 55
20 | O=C1NC(C2CC2C(=O)O)Nc2sc3c(c21)CCC3 (racemic) | 138
21 | O=c1[nH]c(CCCO)nc2sc3c(c12)CCC3 | 52
22 | O=C(O)CCc1ncc(C2=CCCC2)c(=O)[nH]1 | 200
23 | O=C(O)CCCc1nc2cc(F)c(F)cc2c(=O)[nH]1 | 15
24 | O=C(O)[C@H]1CCC[C@H]1c1nc2sc3c(c2c(=O)[nH]1)CCC3 | 65
25 | CS(=O)(=O)NC(=O)CCc1nc2sc3c(c2c(=O)[nH]1)CCCC3 | 100
26 | O=C(O)CCC(=O)Nc1sc2c(c1C(=O)O)CCOC2 | > 200
27 | O=C(O)[C@H](O)Cc1nc2sc3c(c2c(=O)[nH]1)CCC3 | 191
28 | O=c1[nH]c([C@@H]2C[C@H]2c2nn[nH]n2)nc2sc3c(c12)CCC3 (relative stereo) | 233
29 | O=C(O)[C@H]1C[C@@H]1c1nc2sc3c(c2c(=O)[nH]1)CCC3 (racemic) | 10
30 | COC(=O)CCc1nc2sc3c(c2c(=O)[nH]1)CCC3 | 116
31 | O=C(O)COCc1nc2sc3c(c2c(=O)[nH]1)CCC3 | 72

Same assay, conditions: read-out: pIC50 (converted)

Row | Compound | IC50 [µM]
32 | O=C(O)CCc1nc2sc3c(c2c(=O)[nH]1)CCC3 | 27.5
33 | O=C(O)[C@H]1C[C@@H]1c1nc2sc3c(c2c(=O)[nH]1)CCC3 (racemic) | 11.2

What follows are molecules tested against T2, Exoenzyme S (Pseudomonas aeruginosa) (UniProt Q93SQ1) (assay: Inhibition of recombinant Pseudomonas aeruginosa PAK His6-tagged ExoS ADPRT domain expressed in Escherichia coli at 100 uM using human GST-fused vH-Ras as substrate measured over 30 mins in presence of 14.3.3beta and epsilonNAD+ by fluorescence assay relative to control). Conditions: not given.
T2 sequence (whole entry): T1 sequence (Q93SQ1 whole entry)

Row | Compound | inhibition [%]
34 | O=C(O)CCCc1nc2ccc([N+](=O)[O-])cc2c(=O)[nH]1 | 30
35 | O=C(O)CCCc1nc2ccc3c(c2c(=O)[nH]1)CCCC3 | 30
36 | COC(=O)CCc1nc(N)c2c3c(sc2n1)CCC3 | 12
37 | O=C(O)CCc1nc2sc3c(c2c(=O)[nH]1)CCCCC3 | < 50
38 | O=C(O)CCCc1nc2ccc3c(c2c(=O)[nH]1)CCC3 | 60
39 | COC(=O)CCc1nc(OC)c2c3c(sc2n1)CCC3 | 25
40 | COc1ccc2c(=O)[nH]c(CCCC(=O)O)nc2c1 | 20
41 | O=C(O)CCCc1nc2cc3c(cc2c(=O)[nH]1)CCCC3 | 22
42 | O=C(O)CCCc1nc2cc3c(cc2c(=O)[nH]1)CCC3 | 50
43 | O=C(O)CCc1nc2ccc3c(c2c(=O)[nH]1)CCCC3 | 45
44 | O=C(O)CCCCc1nc2ccccc2c(=O)[nH]1 | 69
45 | O=C(O)/C=C/c1nc2ccccc2c(=O)[nH]1 | < 50
46 | O=C(O)c1ccccc1Cc1nc2sc3c(c2c(=O)[nH]1)CCC3 | 50
47 | O=C(O)CCc1nc2cc3c(cc2c(=O)[nH]1)CCCC3 | 27
48 | O=C(O)CCc1nc2sc3c(c2c(=O)[nH]1)CCOC3 | < 60

The molecules below were run against T1, Exoenzyme S (assay: Inhibition of Pseudomonas aeruginosa PAK secreted full length ExoS using human GST-fused vH-Ras as substrate preincubated for 10 mins followed by epsilonNAD+ addition measured at 30 mins in presence of 14.3.3beta and epsilonNAD+ by real-time fluorescent assay). Conditions: read-out: IC50.
Procedure, shortened: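 Induce ExoS secretion by growing P. aeruginosa PAK overnight at 37 °C in shaken LB. Dilute to OD600 0.001 in LB with 5 mM EGTA and 20 mM MgCl2, then shake 4 h at 37 °C. Add the culture to 500 nM 14-3-3b, vH-Ras and compound in triplicate (13 concentrations, 1% DMSO). Start with εNAD+. Use PAKΔexoS as negative control. Read fluorescence kinetically at 302/410; IC50 from linear-phase velocity (% control), two independent runs.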

Row | Compound | IC50 [µM]
49 | O=C(O)CCCc1nc2cccc(F)c2c(=O)[nH]1 | 7.67
50 | O=C(O)CCc1nc2sc3c(c2c(=O)[nH]1)CCC3 | 6.93
51 | O=C(O)C1CC1c1nc2sc3c(c2c(=O)[nH]1)CCC3 (stereo in doubt; form 2) | 8.31
52 | O=C(O)C1CC1c1nc2sc3c(c2c(=O)[nH]1)CCC3 (stereo in doubt; form 1) | 1.32
53 | O=C(O)/C=C\c1nc2sc3c(c2c(=O)[nH]1)CCC3 | 3.51
54 | O=C(O)[C@H]1C[C@@H]1c1nc2sc3c(c2c(=O)[nH]1)CCC3 (racemic) | 2.36

Same assay, conditions: read-out: pIC50 (converted)

Row | Compound | IC50 [µM]
55 | O=C(O)[C@H]1C[C@@H]1c1nc2sc3c(c2c(=O)[nH]1)CCC3 (racemic) | 2.4

Reference: ChEMBL document CHEMBL4138223, “Structure-activity relationships for inhibitors of Pseudomonas aeruginosa exoenzyme S ADP-ribosyltransferase activity” (Eur J Med Chem, 2018)
